# Measurements: ChEMBL document CHEMBL3593207, “Imidazole clubbed 1,3,4-oxadiazole derivatives as potential antifungal agents” (2015)
# Legend:
# Assay type in all cases: functional
# [1] = tested on: Candida albicans; assay: Inhibition of ergosterol biosynthesis in Candida albicans 2323 assessed as ergosterol content at MIC after 16 hrs by spectrophotometer analysis; parameters: scale not given: the % may be the effect or the level left
# Outline: (§1)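 Cells were pelleted and washed, and wet weight taken. Pellets were saponified in 25% alcoholic KOH at 85 °C for 1 h. Sterols were extracted into n-heptane/water. Ergosterol content is expressed relative to untreated control cells.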
# [2] = tested on: Candida tropicalis; assay: Antifungal activity against clinical isolates of Candida tropicalis 2029 at MIC after 48 hrs by disc diffusion assay
# Outline: (§2)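 Cells (10^3 cells ml−1) grown in YPD were mixed into molten agar (~40 °C) and poured into 100-mm plates. Filter discs (4 mm) were spotted with 10 µl of compound at 1/2 × MIC, MIC or 2 × MIC. Fluconazole and 1% DMSO were the controls. Plates were incubated at 37 °C for 48 h and inhibition zone diameters recorded in mm.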
# [3] = tested on: Candida albicans; assay: Inhibition of ergosterol biosynthesis in Candida albicans 2323 assessed as ergosterol content at 1/2 MIC after 16 hrs by spectrophotometer analysis; parameters: scale not given: the % may be the effect or the level left; outline: as §1
# [4] = tested on: Candida albicans; assay: Antifungal activity against clinical isolates of Candida albicans 2779 by broth microdilution assay
# Outline: (§3)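 CLSI M27-A3 broth microdilution. Compounds diluted to 1 mg/ml in 1% DMSO. Fluconazole (1 mg/ml) served as positive control, 1% DMSO as vehicle control, with media and culture controls. Triplicate at each concentration, repeated thrice. Inocula came from YPDA stocks subcultured in broth for 48 h at 37 °C.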
# [5] = tested on: Candida albicans; assay: Inhibition of ergosterol biosynthesis in Candida albicans 2367 assessed as ergosterol content at MIC after 16 hrs by spectrophotometer analysis; parameters: scale not given: the % may be the effect or the level left; outline: as §1
# [6] = tested on: Candida tropicalis; assay: Inhibition of ergosterol biosynthesis in Candida tropicalis ATCC 750 assessed as ergosterol content at 1/2 MIC after 16 hrs by spectrophotometer analysis; parameters: scale not given: the % may be the effect or the level left; outline: as §1
# [7] = tested on: Candida tropicalis; assay: Antifungal activity against clinical isolates of Candida tropicalis 2029 at half MIC after 48 hrs by disc diffusion assay; outline: as §2
# [8] = tested on: Candida albicans; assay: Inhibition of ergosterol biosynthesis in Candida albicans ATCC 10261 assessed as ergosterol content at 1/2 MIC after 16 hrs by spectrophotometer analysis; parameters: scale not given: the % may be the effect or the level left; outline: as §1
# [9] = tested on: Candida tropicalis; assay: Antifungal activity against clinical isolates of Candida tropicalis 2029 at 2 times MIC after 48 hrs by disc diffusion assay; outline: as §2
# [10] = tested on: Candida albicans; assay: Antifungal activity against clinical isolates of Candida albicans 2367 at half MIC after 48 hrs by disc diffusion assay; outline: as §2
# [11] = tested on: Candida albicans; assay: Antifungal activity against clinical isolates of Candida albicans 2367 at 2 times MIC after 48 hrs by disc diffusion assay; outline: as §2
# [12] = tested on: Candida tropicalis; assay: Antifungal activity against Candida tropicalis ATCC 750 at 2 times MIC after 48 hrs by disc diffusion assay; outline: as §2
# [13] = tested on: Candida albicans; assay: Antifungal activity against clinical isolates of Candida albicans 2367 at MIC after 48 hrs by disc diffusion assay; outline: as §2
# [14] = tested on: Candida tropicalis; assay: Inhibition of ergosterol biosynthesis in Candida tropicalis 2029 assessed as ergosterol content at 1/2 MIC after 16 hrs by spectrophotometer analysis; parameters: scale not given: the % may be the effect or the level left; outline: as §1
# [15] = tested on: Candida tropicalis; assay: Antifungal activity against clinical isolates of Candida tropicalis 2356 at MIC after 48 hrs by disc diffusion assay; outline: as §2
# [16] = tested on: Candida tropicalis; assay: Antifungal activity against clinical isolates of Candida tropicalis 2356 at 2 times MIC after 48 hrs by disc diffusion assay; outline: as §2
# [17] = tested on: Candida albicans; assay: Inhibition of ergosterol biosynthesis in Candida albicans 2779 assessed as ergosterol content at MIC after 16 hrs by spectrophotometer analysis; parameters: scale not given: the % may be the effect or the level left; outline: as §1
# [18] = tested on: Candida albicans; assay: Antifungal activity against clinical isolates of Candida albicans 2323 at half MIC after 48 hrs by disc diffusion assay; outline: as §2
# [19] = tested on: Candida tropicalis; assay: Inhibition of ergosterol biosynthesis in Candida tropicalis 2029 assessed as ergosterol content at MIC after 16 hrs by spectrophotometer analysis; parameters: scale not given: the % may be the effect or the level left; outline: as §1
# [20] = tested on: Candida albicans; assay: Inhibition of ergosterol biosynthesis in Candida albicans ATCC 10261 assessed as ergosterol content at MIC after 16 hrs by spectrophotometer analysis; parameters: scale not given: the % may be the effect or the level left; outline: as §1
# [21] = tested on: Candida albicans; assay: Inhibition of ergosterol biosynthesis in Candida albicans 2779 assessed as ergosterol content at 1/2 MIC after 16 hrs by spectrophotometer analysis; parameters: scale not given: the % may be the effect or the level left; outline: as §1
# [22] = tested on: Candida tropicalis; assay: Cytotoxicity against clinical isolates of Candida tropicalis 2029 at MIC after 24 hrs by WST1 assay
# Outline: (§4)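 Candida cells were exposed to MIC and sub-MIC levels for 24 h in microplates, then to WST-1/CEC dye for 30 min at 37 °C. Plates were shaken 1 min and the reaction stopped with 1% SDS. Formazan was read at 450 nm. % cytotoxicity = 100 × (cell control − experimental)/cell control. Triplicates, mean ± SD.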
# [23] = tested on: Candida albicans; assay: Antifungal activity against Candida albicans ATCC 10261 at half MIC after 48 hrs by disc diffusion assay; outline: as §2
# [24] = tested on: Candida tropicalis; assay: Antifungal activity against clinical isolates of Candida tropicalis 2029 by broth microdilution assay; outline: as §3
# [25] = tested on: Candida albicans; assay: Inhibition of ergosterol biosynthesis in Candida albicans 2367 assessed as ergosterol content at 1/2 MIC after 16 hrs by spectrophotometer analysis; parameters: scale not given: the % may be the effect or the level left; outline: as §1
# [26] = tested on: Candida albicans; assay: Antifungal activity against clinical isolates of Candida albicans 2367 by broth microdilution assay; outline: as §3
# [27] = tested on: Candida tropicalis; assay: Antifungal activity against Candida tropicalis ATCC 750 by broth microdilution assay; outline: as §3
# [28] = tested on: Candida albicans; assay: Antifungal activity against clinical isolates of Candida albicans 2323 at MIC after 48 hrs by disc diffusion assay; outline: as §2
# [29] = tested on: Candida albicans; assay: Antifungal activity against clinical isolates of Candida albicans 2779 at 2 times MIC after 48 hrs by disc diffusion assay; outline: as §2
# [30] = tested on: Candida albicans; assay: Cytotoxicity against clinical isolates of Candida albicans 2323 at MIC after 24 hrs by WST1 assay; outline: as §4
# [31] = tested on: Candida albicans; assay: Antifungal activity against Candida albicans ATCC 10261 by broth microdilution assay; outline: as §3
# [32] = tested on: Candida tropicalis; assay: Antifungal activity against clinical isolates of Candida tropicalis 2356 by broth microdilution assay; outline: as §3
# [33] = tested on: Candida albicans; assay: Cytotoxicity against clinical isolates of Candida albicans 2779 at 1/4 MIC after 24 hrs by WST1 assay; outline: as §4
# [34] = tested on: Candida albicans; assay: Antifungal activity against clinical isolates of Candida albicans 2323 by broth microdilution assay; outline: as §3
# [35] = tested on: Candida albicans; assay: Antifungal activity against clinical isolates of Candida albicans 2779 at half MIC after 48 hrs by disc diffusion assay; outline: as §2
# [36] = tested on: Candida tropicalis; assay: Inhibition of ergosterol biosynthesis in Candida tropicalis ATCC 750 assessed as ergosterol content at MIC after 16 hrs by spectrophotometer analysis; parameters: scale not given: the % may be the effect or the level left
# Outline: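 Cells were harvested, washed, and wet pellet weight recorded. Pellets were saponified in 3 mL 25% alcoholic KOH at 85 °C for 1 h, then sterols extracted into n-heptane. Ergosterol is expressed relative to untreated control cells.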
# [37] = tested on: Candida albicans; assay: Antifungal activity against clinical isolates of Candida albicans 2323 at 2 times MIC after 48 hrs by disc diffusion assay; outline: as §2
# [38] = tested on: Candida tropicalis; assay: Antifungal activity against clinical isolates of Candida tropicalis 2356 at half MIC after 48 hrs by disc diffusion assay; outline: as §2
# [39] = tested on: Candida tropicalis; assay: Inhibition of ergosterol biosynthesis in Candida tropicalis 2356 assessed as ergosterol content at 1/2 MIC after 16 hrs by spectrophotometer analysis; parameters: scale not given: the % may be the effect or the level left; outline: as §1
# [40] = tested on: Candida albicans; assay: Antifungal activity against Candida albicans ATCC 10261 at MIC after 48 hrs by disc diffusion assay; outline: as §2
# [41] = tested on: Candida albicans; assay: Antifungal activity against Candida albicans ATCC 10261 at 2 times MIC after 48 hrs by disc diffusion assay; outline: as §2
# [42] = tested on: Candida albicans; assay: Antifungal activity against clinical isolates of Candida albicans 2779 at MIC after 48 hrs by disc diffusion assay; outline: as §2
# [43] = tested on: Candida tropicalis; assay: Inhibition of ergosterol biosynthesis in Candida tropicalis 2356 assessed as ergosterol content at MIC after 16 hrs by spectrophotometer analysis; parameters: scale not given: the % may be the effect or the level left; outline: as §1
# [44] = tested on: Candida tropicalis; assay: Antifungal activity against Candida tropicalis ATCC 750 at MIC after 48 hrs by disc diffusion assay; outline: as §2
# [45] = tested on: Candida tropicalis; assay: Antifungal activity against Candida tropicalis ATCC 750 at half MIC after 48 hrs by disc diffusion assay; outline: as §2
smiles,measurement,setting,value
CCc1ccnc(-c2nccn2Cc2nnc(-c3ccccc3OC(C)=O)o2)c1,Activity,[1],91%
same,inhibition zone (IZ),[2],5 mm
same,Activity,[3],42%
same,MIC,[4],16 µg/mL
same,Activity,[5],89%
same,Activity,[6],47%
same,inhibition zone (IZ),[7],1 mm
same,Activity,[8],51%
same,inhibition zone (IZ),[9],10 mm
same,inhibition zone (IZ),[10],3 mm
same,inhibition zone (IZ),[11],12 mm
same,inhibition zone (IZ),[12],14 mm
same,inhibition zone (IZ),[13],8 mm
same,Activity,[14],53%
same,inhibition zone (IZ),[15],6 mm
same,inhibition zone (IZ),[16],11 mm
same,Activity,[17],93%
same,inhibition zone (IZ),[18],2 mm
same,Activity,[19],87%
same,Activity,[20],100%
same,Activity,[21],52%
same,Activity,[22],60.62%
same,inhibition zone (IZ),[23],5 mm
same,MIC,[24],16 µg/mL
same,Activity,[25],52%
same,MIC,[26],8 µg/mL
same,MIC,[27],4 µg/mL
same,inhibition zone (IZ),[28],6 mm
same,inhibition zone (IZ),[29],13 mm
same,Activity,[30],60.62%
same,MIC,[31],2 µg/mL
same,MIC,[32],32 µg/mL
same,Activity,[33],7.31%
same,MIC,[34],16 µg/mL
same,inhibition zone (IZ),[35],3 mm
same,Activity,[36],100%
same,inhibition zone (IZ),[37],11 mm
same,inhibition zone (IZ),[38],2 mm
same,Activity,[39],48%
same,inhibition zone (IZ),[40],11 mm
same,inhibition zone (IZ),[41],16 mm
same,inhibition zone (IZ),[42],11 mm
same,Activity,[43],91%
same,inhibition zone (IZ),[44],9 mm
same,inhibition zone (IZ),[45],3 mm
